Compounds with a hit are over-represented: about 4.7% of the library has one in this group of screens.
SKN-1 inh – inhibitors of C. elegans SKN-1 | C. elegans VP596 Pgst-4::GFP/RFP ratio, acrylamide-induced, 24 h | inhibition, % at 21.8 µM | 360,000 tested, 0.49% active;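 active = interference check ratio from 0.5 to 1.5 plus GFP to RFP signal ratio inhibition reaching or exceeding a fixed threshold, cut at about 30% in these data, passing the limit was not always enough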
MT1-MMP act inh – inhibitors of human MT1-MMP activation; 360,000 tested, 0.061% active; HT1080 RFP-PRO-GFP cells, GFP/RFP ratio fluorescence, overnight; percent of plate control window, DMSO zero; AID 651647; GFP/RFP ratio change, % at 20 µM; P50281;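 active = GFP/RFP ratio change of at least 30% with cell ATP level not reduced by more than half and red fluorescence within 50% of control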
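Assay system – RFP-PRO-GFP reporter HT1080 cells · Compound dosing – single dose of 20 µM compound, 1% DMSO final · Incubation – overnight compound exposure at 37 °C · Measure – GFP/RFP fluorescence ratio · Benchmarks – DMSO wells and RFP-L50D-GFP cells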
ADAM10 inh – ADAM10 inhibition, QFRET primary screen. recombinant ADAM10, EDANS/DABCYL FRET peptide cleavage, 3 h. inhibition, % at 7 µM. 370,000 tested, 0.62% active. AID 720582;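 active = inhibition above a per-campaign cutoff equal to the mean of compounds falling between control-based bounds plus 3 SD, cut at about 20% in these data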
Target sequence (O14672 214-748 limits assumed): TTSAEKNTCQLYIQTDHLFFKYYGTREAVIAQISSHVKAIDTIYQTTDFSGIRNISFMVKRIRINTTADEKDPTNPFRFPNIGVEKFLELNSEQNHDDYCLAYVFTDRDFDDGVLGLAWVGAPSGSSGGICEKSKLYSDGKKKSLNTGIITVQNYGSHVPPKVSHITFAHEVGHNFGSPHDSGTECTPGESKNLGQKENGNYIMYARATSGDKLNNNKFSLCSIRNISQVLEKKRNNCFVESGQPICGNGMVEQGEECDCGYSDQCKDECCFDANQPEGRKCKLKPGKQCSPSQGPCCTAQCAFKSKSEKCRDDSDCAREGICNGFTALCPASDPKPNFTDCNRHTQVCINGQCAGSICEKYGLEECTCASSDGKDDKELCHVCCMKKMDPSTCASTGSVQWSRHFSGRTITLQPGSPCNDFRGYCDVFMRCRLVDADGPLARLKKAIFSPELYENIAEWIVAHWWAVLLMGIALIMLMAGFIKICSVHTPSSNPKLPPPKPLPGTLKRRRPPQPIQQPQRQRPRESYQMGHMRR
ADAM17 inh – inhibitors of human ADAM17 | recombinant ADAM17, EDANS/DABCYL FRET peptide cleavage | P78536 | 370,000 tested, 0.83% active | inhibition, % at 6.95 µM;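 active = inhibition above the mean of compounds lying between control limits plus 3 SD, set per campaign, cut at about 8.5% in these data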
GRIN3A LBD mod – modulates the human NR3A ligand-binding domain; NR3A LBD differential scanning fluorimetry, Tm shift; 0% = protein alone, 100% = glycine-bound protein; 340,000 tested, 2.5% active; AID 1259313; Tm shift relative to glycine control, % at 25 µM;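 active = melting temperature shift of at least 10% of the positive control shift, at one fixed dose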
MPTP block – blocks calcium-induced mitochondrial swelling; inhibition, % at 10 µM; AID 602449; 360,000 tested, 1.4% active; isolated mouse mitochondria, Ca2+ swelling absorbance, 30 min;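 active = inhibition of 50% or more, scaled per plate between neutral and stimulator controls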
Rh123 counter – membrane potential counter-screen of mitochondrial pore inhibitors; 5,000 tested, 78% active; shares compounds with MPTP block; inhibition, % at 10 µM; isolated mitochondria, Rhodamine 123 fluorescence; in the data active = inhibition above about 22%
MPTP swell DR – MPTP inhibition, dose response swelling confirmation; isolated mitochondria swelling, absorbance; IC50, µM; shares compounds with MPTP block; 780 tested, 58% active; AID 651561; in the data active = IC50 below about 20 µM
MPTP counter DR – counter-screen for mitochondrial permeability transition pore inhibitors, dose response. isolated mitochondria counterscreen, fluorescence read-out. IC50, µM. shares compounds with MPTP block. 780 tested, 49% active; in the data active = IC50 below about 80 µM
Each line names hits and unclear results; the compound was inactive in the other large screens (follow-up assays come after a bar, where shown); ! = not active in a repeat.

CCc1c(C)nc2ncnn2c1NCCc1ccc(OC)cc1	MPTP block 51 | Rh123 counter 65
O=C(NC(Cc1ccccc1)c1nc2ccccc2[nH]1)c1cccc([N+](=O)[O-])c1 (configuration not stated)	MPTP block 65 | Rh123 counter 65
O=C(/C=C/c1ccccc1)N1CCN(c2c(Cl)cccc2[N+](=O)[O-])CC1	none
COc1ccc(CC(=O)NC2CCCCN(Cc3ccc(Cl)cc3)C2=O)cc1OC (configuration not stated)	none (no result: SKN-1 inh, MT1-MMP act inh, GRIN3A LBD mod, MPTP block)
CC(C)NC(=O)[C@H](CSCc1ccccc1)N1Cc2ccccc2C1=O	none
Cc1c(C)[n+](=O)c(-c2cccs2)c(C)n1[O-]	none
CCOC(=O)c1csc(NC(=O)CSc2nnnn2-c2cccc(OC)c2)n1	none
Cc1ccc(C)c(N2CCN(C(=O)CCc3nc(-c4cccc(Br)c4)no3)CC2)c1	none
COc1ccc(C(=O)Nc2nc(CC(=O)NCc3ccc(F)cc3)cs2)cc1	none
Cn1c(C(=O)N2CCC(C(=O)N3CCOCC3)CC2)cc2sccc21	none
Cc1cc([N+](=O)[O-])ccc1NC(=O)/C=C/c1cccs1	MPTP block 83 | Rh123 counter 31
O=C1CC(c2ccccc2)Sc2ccccc2N1 (configuration not stated)	none
CCOC(=O)c1sc(NC(=O)CSc2n[nH]c(-c3ccc(Cl)cc3Cl)n2)c(C#N)c1C	GRIN3A LBD mod 33.0, MPTP block 83.3 | Rh123 counter 82.8
COc1ccc(S(=O)(=O)Nc2ccc(F)c(F)c2)cc1Cl	none
CC1CCC(NC(=O)COc2ccc(C(=O)c3ccccc3)cc2)CC1 (configuration not stated)	MPTP block 70 | Rh123 counter 65
N#CCC(CNc1ncc(C(F)(F)F)cc1Cl)OC(=O)c1c(F)cccc1F (configuration not stated)	none
O=C(/C=C/c1ccccc1)NC(NC(=S)Nc1cccc(Cl)c1)C(Cl)(Cl)Cl (configuration not stated)	GRIN3A LBD mod 29, MPTP block 93 | Rh123 counter 84
COCCCC/C(=N\OCCN)c1ccc(C(F)(F)F)cc1	MPTP block 81.9! | Rh123 counter inactive | MPTP swell DR 13.1 | MPTP counter DR inactive
Oc1ccc(/C=N/Nc2ccnc3cc(Cl)ccc23)c(O)c1	GRIN3A LBD mod 27, MPTP block 58 | Rh123 counter 59
Cc1cc(-c2c(C)[nH]n(-c3ccccc3)c2=O)n(-c2ccccc2)n1	none
O=C1CSC(=S)N1/N=C/c1cc(Br)c(O)c(Br)c1	MPTP block 83 (no result: ADAM10 inh, ADAM17 inh) | Rh123 counter 66
OCCN1CCN(C2Cc3cc(Cl)ccc3Sc3ccc(Cl)cc32)CC1 (configuration not stated) (tested in a mixture with another compound)	MPTP block 84 (no result: ADAM10 inh, ADAM17 inh) | Rh123 counter inactive
Cc1ccc(S(=O)(=O)NCCNC(=O)c2ccccc2)cc1	none
CCCC(=O)NC1=C(Cl)C(=O)c2ccccc2C1=O	none
COc1ccc(-c2[nH]c(-c3ccc(SC)cc3)nc2SCC(=O)Nc2nccs2)cc1	MPTP block 68 | Rh123 counter 49
CC(NC(=S)Nc1ccccc1OC(F)F)C(C)(C)C (configuration not stated)	none
Nc1cc(=O)[nH]c(SCC(=O)Nc2ccc3c(c2)CCC3)n1	none
N#C/C(=C(/O)C(Cl)c1ccccc1)c1nc2ccccc2s1 (configuration not stated)	MPTP block 55.4 | Rh123 counter 73.5
Cc1ccc(NC(=S)NCc2ccc(Cl)cc2)c(OC(F)F)c1	MPTP block 62 | Rh123 counter 97
CC(C)NC(=O)C1(C)CN(S(C)(=O)=O)CC(=O)N1C1CC1 (configuration not stated)	none (no result: GRIN3A LBD mod)
CC(C)CCNC(=O)CNC(=O)c1cccs1	none
Cc1nc2ccc(F)cc2cc1C(=O)Nc1ccc(Cl)c(Cl)c1	MPTP block 93.4 | Rh123 counter 82.3
Cc1cccc(OCCNc2ccc([N+](=O)[O-])cn2)c1	none
CCC(C)[C@H]1CNCCN1CC1(c2ccccc2)CC1 (some centres not stated)	none
Cc1ccc(S(=O)(=O)N(Cc2ccccc2)Cc2ccco2)cc1	none
Fc1cc(Br)ccc1NC(=S)NCCc1ccccc1	GRIN3A LBD mod 30.5, MPTP block 78.9 | Rh123 counter 83.4
O=C(Nc1ccccc1C(=O)NCCCN1CCOCC1)c1ccccc1	none
NC(=S)Nc1cccc(Cl)c1	none
COc1cc(NC(=O)CCN2CCOCC2)cc(OC)c1	none
CCCOc1cccc(-c2nnc(NC(=O)c3ccco3)s2)c1	none
CCOC(=O)/C=C/C(=O)Nc1cc(S(=O)(=O)Nc2ccc(OC)cc2)ccc1N1CCOCC1	MPTP block 57.1 | Rh123 counter 70.1
CC(=O)c1c(C)[nH]c(C(=O)OCC(=O)Nc2ccc(Cl)cc2[N+](=O)[O-])c1C	MPTP block 90.6 | Rh123 counter 93.0
Cc1nc2ccc(S(=O)(=O)Nc3cccc(-c4nc5cccnc5s4)c3C)cc2s1	MPTP block 98 | Rh123 counter 88
CCN1CCN(c2ccc(NC(=O)CCc3c(C)nc4c(-c5ccccc5)c(C)nn4c3C)cc2)CC1	MPTP block 54 | Rh123 counter inactive | MPTP swell DR 15 | MPTP counter DR inactive
CCOC(=O)NC(=O)/C(C#N)=N\Nc1ccc(Cl)cc1	MPTP block 90.2 | Rh123 counter 95.1
CCCCOc1ncnc2c1[nH]c1ccc(F)cc12	MPTP block 95 | Rh123 counter 84
CNCCCOc1ccc(Cl)cc1C(C)(C)C	MPTP block 91 | Rh123 counter inactive | MPTP swell DR 5.1 | MPTP counter DR inactive
Oc1c(Br)cc(Br)cc1CNc1ccc(F)cc1	GRIN3A LBD mod 11, MPTP block 78 | Rh123 counter 81
CCCS(=O)(=O)NC(=O)C1(C)CCN1C(=O)Cc1ccc(-c2ccccc2)cc1 (configuration not stated)	none (no result: GRIN3A LBD mod)
CN1CCN(C(=O)C2=C[C@H](c3coc4ccccc4c3=O)C[C@H](OCCCCO)O2)CC1	none
COCCCNCCCOc1ccc(Cl)cc1C(C)(C)C	MPTP block 82 | Rh123 counter inactive | MPTP swell DR 6 | MPTP counter DR inactive
CC(c1ccccc1)C1C(C#N)=C(N)SC(N)=C1C#N (configuration not stated)	none
COC(=O)c1sccc1NC(=O)Cc1ccc(OC)c(OC)c1	none

Compound activity deposited in PubChem BioAssay by several laboratories.
